Consider 15 molecules from ChEMBL document CHEMBL3286162, “Synthesis and anticancer activity of novel quinoline-docetaxel analogues” (Bioorg Med Chem Lett, 2014).

In assay [1] the test system is MCF7. Nature of the assay: Ratio of docetaxel IC50 to compound IC50 for human MCF7 cells after 72 hrs by MTT assay. It is filed as functional.
Assay [2] deals with MCF7. Kind of assay: Antiproliferative against multidrug-resistant human MCF7 cells after 72 hrs by MTT assay. Particulars: MCF7, 72 h. It is filed as functional, cell-based. The procedure, abridged:
(§1)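 MTT cytotoxicity assay with 72 h continuous exposure of cells to test compounds, run alongside docetaxel as positive control. The panel comprised four parental human cancer lines (HeLa, A549, A2780, MCF-7) and two drug-resistant sublines (A2780-MDR, MCF-7-MDR).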
(In general: Formazan colour is commonly taken as a measure of viable cells.)

Assay [3] concerns MCF7. Nature of the assay: Antiproliferative against human MCF7 cells after 72 hrs by MTT assay. The assay is classed as functional, cell-based. Particulars: MCF7, 72 h. The procedure, abridged:
as §1

Assay [4] deals with A2780. Kind of assay: Antiproliferative against multidrug-resistant human A2780 cells after 72 hrs by MTT assay. To be noted: A2780, 72 h. The assay is classed as functional, cell-based. The method in brief: as §1
Assay [5] relates to A2780. Nature of the assay: Antiproliferative against human A2780 cells after 72 hrs by MTT assay. To be noted: A2780, 72 h. It is filed as functional, cell-based. The procedure, abridged: as §1
Assay [6] deals with A549. Nature of the assay: Antiproliferative against human A549 cells after 72 hrs by MTT assay. To be noted: A549, 72 h. The assay is classed as functional, cell-based. The procedure, abridged:
as §1

Assay [7] concerns HeLa. Kind of assay: Antiproliferative against human HeLa cells after 72 hrs by MTT assay. The assay is classed as functional, cell-based. The procedure, abridged: as §1
In assay [8] the test system is A549. Nature of the assay: Ratio of docetaxel IC50 to compound IC50 for human A549 cells after 72 hrs by MTT assay. The assay is classed as functional.
Assay [9] deals with A2780. Nature of the assay: Ratio of docetaxel IC50 to compound IC50 for human A2780 cells after 72 hrs by MTT assay. It is filed as functional.
For assay [10], the system named is HeLa. Nature of the assay: Ratio of docetaxel IC50 to compound IC50 for human HeLa cells after 72 hrs by MTT assay. It is filed as functional.
Assay [11] concerns MCF7. Nature of the assay: Ratio of docetaxel IC50 to compound IC50 for multidrug-resistant human MCF7 cells after 72 hrs by MTT assay. The assay is classed as functional.

What is called IC50 is the concentration that inhibits the measured activity by half. A low value points to higher potency. For the molecule `CC(=O)O[C@@]12CO[C@@H]1C[C@H](O)[C@@]1(C)C(=O)[C@H](O)C3=C(C)[C@@H](OC(=O)[C@H](OC(=O)c4cnc5ccccc5c4)[C@@H](NC(=O)OC(C)(C)C)c4ccccc4)C[C@@](O)([C@@H](OC(=O)c4ccccc4)[C@H]21)C3(C)C`, the “Ratio IC50” value in the assay on MCF7 [1] came to 2. Also, the IC50 in the assay with MCF7 [2] was determined as 36.3 nM; in the assay with MCF7 [3] it was 17.8 nM; in the assay with A2780 [4] it was 34.9 nM; in the assay with A2780 [5], 44.8 nM; with A549 [6], 41.2 nM; in the assay with HeLa [7] it was 41 nM.
In the case of `CC(=O)O[C@@]12CO[C@@H]1C[C@H](O)[C@@]1(C)C(=O)[C@H](O)C3=C(C)[C@@H](OC(=O)[C@H](OC(=O)c4ccc5ccccc5n4)[C@@H](NC(=O)OC(C)(C)C)c4ccccc4)C[C@@](O)([C@@H](OC(=O)c4ccccc4)[C@H]21)C3(C)C`, the IC50 in the assay with MCF7 [2] amounted to 9.3 nM; in the assay with MCF7 [3] it was 26.4 nM; in the assay on A2780 [4] it was 33.2 nM; with A2780 [5], 35 nM; in the assay on A549 [6], 38.2 nM; with HeLa [7] it was 30.7 nM.
Regarding `CC(=O)O[C@@]12CO[C@@H]1C[C@H](O)[C@@]1(C)C(=O)[C@H](O)C3=C(C)[C@@H](OC(=O)[C@H](O)[C@@H](NC(=O)OC(C)(C)C)c4ccccc4)C[C@@](O)([C@@H](OC(=O)c4ccccc4)[C@H]21)C3(C)C` [DOCETAXEL], the IC50 came out at 180 nM with MCF7 [2]; 38.5 nM with MCF7 [3]; 126 nM in the assay on A2780 [4]; 33 nM in the assay on A2780 [5]; 35.2 nM in the assay on A549 [6]; 50.1 nM in the assay with HeLa [7].
As for `CC(=O)O[C@H]1C(=O)[C@@]2(C)[C@H]([C@H](OC(=O)c3ccccc3)[C@]3(O)C[C@H](OC(=O)[C@H](OC(=O)c4cn(C5CC5)c5cc(Cl)c(F)cc5c4=O)[C@@H](NC(=O)OC(C)(C)C)c4ccccc4)C(C)=C1C3(C)C)[C@]1(OC(C)=O)CO[C@@H]1C[C@@H]2O`, the IC50 in the assay with MCF7 [2] was found to be 38.9 nM; in the assay with MCF7 [3], 30.2 nM; with A2780 [4], 34.5 nM; in the assay with A2780 [5] it was 39.8 nM; in the assay on A549 [6] it was 28.8 nM; with HeLa [7], 25.3 nM.
Turning to `CC(=O)O[C@@]12CO[C@@H]1C[C@H](O)[C@@]1(C)C(=O)[C@H](O)C3=C(C)[C@@H](OC(=O)[C@H](OC(=O)c4cc(-c5ccccc5)nc5ccccc45)[C@@H](NC(=O)OC(C)(C)C)c4ccccc4)C[C@@](O)([C@@H](OC(=O)c4ccccc4)[C@H]21)C3(C)C`, the “Ratio IC50” value with A549 [8] is 2. The IC50 in the assay with MCF7 [2] was 28.4 nM; with MCF7 [3] it was 39.8 nM; in the assay with A2780 [4], 32.5 nM; in the assay on A2780 [5] it was 41.6 nM; in the assay with A549 [6] it was 16 nM; in the assay on HeLa [7], 19.3 nM.
For the molecule `COc1cc(C(=O)O[C@@H](C(=O)O[C@H]2C[C@@]3(O)[C@@H](OC(=O)c4ccccc4)[C@@H]4[C@]5(OC(C)=O)CO[C@@H]5C[C@H](O)[C@@]4(C)C(=O)[C@H](O)C(=C2C)C3(C)C)[C@@H](NC(=O)OC(C)(C)C)c2ccccc2)nc2ccccc12`, the “Ratio IC50” value with MCF7 [1] came to 2. The half-maximal inhibitory concentration (IC50) was 25.6 nM in the assay on MCF7 [2]; 12.8 nM in the assay on MCF7 [3]; 43.9 nM in the assay on A2780 [4]; 32.9 nM in the assay with A2780 [5]; 33.4 nM with A549 [6]; 39 nM in the assay with HeLa [7].
`COc1cc(C(=O)O[C@@H](C(=O)O[C@H]2C[C@@]3(O)[C@@H](OC(=O)c4ccccc4)[C@@H]4[C@]5(OC(C)=O)CO[C@@H]5C[C@H](O)[C@@]4(C)C(=O)[C@H](OC(C)=O)C(=C2C)C3(C)C)[C@@H](NC(=O)OC(C)(C)C)c2ccccc2)nc2ccccc12`: the IC50 came out at 18.2 nM in the assay with MCF7 [2]; 47.6 nM in the assay with MCF7 [3]; 21.3 nM with A2780 [4]; 30.1 nM in the assay with A2780 [5]; 32.3 nM in the assay on A549 [6]; 34.9 nM in the assay on HeLa [7].
In the case of `CC(=O)O[C@H]1C(=O)[C@@]2(C)[C@H]([C@H](OC(=O)c3ccccc3)[C@]3(O)C[C@H](OC(=O)[C@H](OC(=O)c4ccc5ncccc5c4)[C@@H](NC(=O)OC(C)(C)C)c4ccccc4)C(C)=C1C3(C)C)[C@]1(OC(C)=O)CO[C@@H]1C[C@@H]2O`, the “Ratio IC50” value in the assay on A2780 [9] is 2. Also, the IC50 in the assay on MCF7 [2] stood at 35.7 nM; with MCF7 [3], 29.8 nM; in the assay with A2780 [4], 35.1 nM; in the assay on A2780 [5], 16.3 nM; in the assay on A549 [6], 28.4 nM; in the assay on HeLa [7] it was 18.5 nM.
Consider `CC(=O)O[C@H]1C(=O)[C@@]2(C)[C@H]([C@H](OC(=O)c3ccccc3)[C@]3(O)C[C@H](OC(=O)[C@H](OC(=O)c4ccc5ccccc5n4)[C@@H](NC(=O)OC(C)(C)C)c4ccccc4)C(C)=C1C3(C)C)[C@]1(OC(C)=O)CO[C@@H]1C[C@@H]2O`, for which the IC50 was 24.1 nM in the assay with MCF7 [2]; 37.3 nM with MCF7 [3]; 29.8 nM with A2780 [4]; 45.7 nM in the assay with A2780 [5]; 27.1 nM with A549 [6]; 19.9 nM in the assay with HeLa [7].
Consider `CC(=O)O[C@H]1C(=O)[C@@]2(C)[C@H]([C@H](OC(=O)c3ccccc3)[C@]3(O)C[C@H](OC(=O)[C@H](OC(=O)c4nccc5ccccc45)[C@@H](NC(=O)OC(C)(C)C)c4ccccc4)C(C)=C1C3(C)C)[C@]1(OC(C)=O)CO[C@@H]1C[C@@H]2O`, for which, in the assay on A2780 [9], the “Ratio IC50” value was 2. The IC50 with MCF7 [2] was found to be 45.9 nM; in the assay with MCF7 [3], 26.6 nM; in the assay on A2780 [4], 18.6 nM; in the assay with A2780 [5], 16.9 nM; with A549 [6], 35.3 nM; in the assay with HeLa [7] it was 41.2 nM.
`CC(=O)O[C@H]1C(=O)[C@@]2(C)[C@H]([C@H](OC(=O)c3ccccc3)[C@]3(O)C[C@H](OC(=O)[C@H](OC(=O)c4cc(-c5ccccc5)nc5ccccc45)[C@@H](NC(=O)OC(C)(C)C)c4ccccc4)C(C)=C1C3(C)C)[C@]1(OC(C)=O)CO[C@@H]1C[C@@H]2O`: the IC50 in the assay with MCF7 [2] stood at 18.3 nM; in the assay with MCF7 [3], 31.4 nM; in the assay on A2780 [4], 49.8 nM; in the assay with A2780 [5], 28.2 nM; in the assay with A549 [6] it was 42.5 nM; with HeLa [7], 11.8 nM. In addition, the “Ratio IC50” value with HeLa [10] came out at 5.
Consider `CC(=O)O[C@@]12CO[C@@H]1C[C@H](O)[C@@]1(C)C(=O)[C@H](O)C3=C(C)[C@@H](OC(=O)[C@H](OC(=O)c4ccc5ncccc5c4)[C@@H](NC(=O)OC(C)(C)C)c4ccccc4)C[C@@](O)([C@@H](OC(=O)c4ccccc4)[C@H]21)C3(C)C`, for which, in the assay with MCF7 [11], the “Ratio IC50” value came out at 20. Further, the IC50 in the assay on MCF7 [2] is 8.8 nM; with MCF7 [3], 30.7 nM; in the assay on A2780 [4], 30.2 nM; in the assay on A2780 [5], 23.1 nM; in the assay on A549 [6], 38.8 nM; with HeLa [7] it was 34.6 nM.
Consider `CC(=O)O[C@@]12CO[C@@H]1C[C@H](O)[C@@]1(C)C(=O)[C@H](O)C3=C(C)[C@@H](OC(=O)[C@H](OC(=O)c4nccc5ccccc45)[C@@H](NC(=O)OC(C)(C)C)c4ccccc4)C[C@@](O)([C@@H](OC(=O)c4ccccc4)[C@H]21)C3(C)C`, for which the IC50 in the assay with MCF7 [2] is 17.8 nM; in the assay on MCF7 [3], 16.8 nM; in the assay on A2780 [4] it was 12.2 nM; with A2780 [5], 49.3 nM; in the assay with A549 [6], 28.1 nM; in the assay with HeLa [7], 33.2 nM.
As to `CC(=O)O[C@H]1C(=O)[C@@]2(C)[C@H]([C@H](OC(=O)c3ccccc3)[C@]3(O)C[C@H](OC(=O)[C@H](OC(=O)c4cnc5ccccc5c4)[C@@H](NC(=O)OC(C)(C)C)c4ccccc4)C(C)=C1C3(C)C)[C@]1(OC(C)=O)CO[C@@H]1C[C@@H]2O`, the IC50 with MCF7 [2] was found to be 37.8 nM; in the assay with MCF7 [3], 43.3 nM; with A2780 [4], 29 nM; in the assay with A2780 [5], 34.2 nM; in the assay on A549 [6], 41 nM; in the assay on HeLa [7], 36.3 nM.
In the case of `CC(=O)O[C@@]12CO[C@@H]1C[C@H](O)[C@@]1(C)C(=O)[C@H](O)C3=C(C)[C@@H](OC(=O)[C@H](OC(=O)c4cn(C5CC5)c5cc(Cl)c(F)cc5c4=O)[C@@H](NC(=O)OC(C)(C)C)c4ccccc4)C[C@@](O)([C@@H](OC(=O)c4ccccc4)[C@H]21)C3(C)C`, the IC50 came to 21.2 nM in the assay with MCF7 [2]; 42 nM in the assay on MCF7 [3]; 29.7 nM in the assay on A2780 [4]; 45.3 nM in the assay on A2780 [5]; 38.5 nM with A549 [6]; 32.6 nM with HeLa [7].
